Experiments:
[1] = Solubility of the compound in DMSO at 150 uM; assay type: physicochemical
[2] = system: NCI-H460; assay: Growth inhibition of human NCI-H460 cells after 48 hrs by SRB assay; assay type: functional; conditions: NCI-H460, 48 h
Outline: (§1)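 Adherent cells kept in RPMI-1640 with 5% heat-inactivated FBS, 2 mM glutamine and antibiotics at 37 °C, 5% CO₂. Plated at 1.5 ×10⁵ cells/mL (MCF-7) or 0.75 ×10⁵ cells/mL (A375-C5, NCI-H460) and grown 24 h. […] TCA fixation, SRB stain, absorbance 492 nm. GI₅₀ is 50% inhibition of net growth; mean ± SEM, three experiments in duplicate.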

[3] = Growth inhibition of human A375-C5 cells after 48 hrs by SRB assay; assay type: functional; conditions: A375-C5, 48 h; outline: as §1
[4] = system: MCF7; assay: Growth inhibition of human MCF7 cells after 48 hrs by SRB assay; assay type: functional; conditions: MCF7, 48 h; outline: as §1
[5] = system: NCI-H460; assay: Cell cycle arrest in human NCI-H460 cells assessed as accumulation at G0/G1 phase at GI50 after 48 hrs by flow cytometry; assay type: functional
[6] = system: NCI-H460; assay: Induction of apoptosis in human NCI-H460 cells at GI50 after 48 hrs by V-FITC/propidium iodide staining-based flow cytometry; assay type: functional
[7] = system: NCI-H460; assay: Cell cycle arrest in human NCI-H460 cells assessed as accumulation at S phase at GI50 after 48 hrs by flow cytometry; assay type: functional
[8] = system: NCI-H460; assay: Cell cycle arrest in human NCI-H460 cells assessed as accumulation at G2/M phase at GI50 after 48 hrs by flow cytometry; assay type: functional

Structure (SMILES) | solubility [1] | GI50 [2] | GI50 [3] | GI50 [4] | Activity [5] | Activity [6] | Activity [7] | Activity [8]
COc1cccc2c1C(=O)c1c(O)c3c(c(O)c1C2=O)C[C@@](O)(C(=O)CO)C[C@@H]3O[C@H]1C[C@H](N)[C@H](O)[C@H](C)O1 [DOXORUBICIN] | Insoluble |  |  |  |  |  |  | 
COC(=O)c1sc2cc(C#Cc3ccc(F)cc3)cnc2c1N |  | 24 µM | 48.4 µM | 29 µM |  |  |  | 
COC(=O)c1sc2cc(C#Cc3ccc(N(C)C)cc3)cnc2c1N |  | 16.6 µM | 17.7 µM | 20.6 µM |  |  |  | 
COC(=O)c1sc2cc(C#Cc3ccc(OC)cc3)cnc2c1N |  | 0.32 µM | > 37.5 µM | 0.46 µM | 59.7% | 18.7% | 22% | 18.3%
COC(=O)c1sc2cc(C#Cc3cccc(N)c3)cnc2c1N |  | 11.5 µM | 11.6 µM | 10.8 µM |  |  |  | 
COC(=O)c1sc2cc(C#Cc3ccccn3)cnc2c1N |  | 34.9 µM | 13.9 µM | 37.4 µM |  |  |  | 
COC(=O)c1sc2cc(C#Cc3ccccc3OC)cnc2c1N |  | > 47.3 µM | > 47.3 µM | > 47.3 µM |  |  |  | 
COC(=O)c1sc2cc(C#Cc3ccc(N)cc3)cnc2c1N |  | 8.9 µM | 4.8 µM | 2.6 µM | 68% | 17% | 18.6% | 13.4%
C[S+](C)[O-] [DIMETHYL SULFOXIDE] |  |  |  |  | 55.1% | 12.2% | 28.8% | 16.1%
COC(=O)c1sc2cc(C#Cc3cccc(OC)c3)cnc2c1N |  | 49 µM | > 75 µM | 33.4 µM |  |  |  | 
COC(=O)c1sc2cc(C#Cc3ccccc3N)cnc2c1N |  | 5.7 µM | 3.1 µM | 4.1 µM | 54.7% | 25.3% | 23.1% | 24.6%
COC(=O)c1sc2cc(C#Cc3ccsc3)cnc2c1N |  | 24.8 µM | 29.6 µM | 27.7 µM |  |  |  | 
COC(=O)c1sc2cc(C#Cc3ccccc3F)cnc2c1N |  | > 150 µM | > 150 µM | > 150 µM |  |  |  | 
COC(=O)c1sc2cc(C#Cc3cccnc3)cnc2c1N |  | > 150 µM | > 150 µM | > 150 µM |  |  |  | 
COC(=O)c1sc2cc(C#Cc3ccccc3)cnc2c1N |  | > 150 µM | > 150 µM | > 150 µM |  |  |  | 

— ChEMBL document CHEMBL1649398, “Synthesis and evaluation of tumor cell growth inhibition of methyl 3-amino-6-[(hetero)arylethynyl]thieno[3,2-b]pyridine-2-carboxylates. Structure-activity relationships, effects on the cell cycle and apoptosis” (Eur J Med Chem, 2011)
